Source: ChEMBL document CHEMBL5678806, “NMS-P937, an orally available, specific small-molecule polo-like kinase 1 inhibitor with antitumor activity in solid and hematologic malignancies” (Mol Cancer Ther, 2012)

Columns and labels:
[1] = test system: T98G; assay: Antiproliferative activity against human T98G cells assessed as inhibition of cell growth incubated for 72 hrs by cell-titer glo assay; assay type: functional, cell-based
[2] = target: Serine/threonine-protein kinase Nek6 (Homo sapiens, UniProt Q9HC98); assay: Inhibition of NEK6 (unknown origin) in presence of [gamma-33P]ATP
Chain of Serine/threonine-protein kinase Nek6 (Q9HC98 whole entry): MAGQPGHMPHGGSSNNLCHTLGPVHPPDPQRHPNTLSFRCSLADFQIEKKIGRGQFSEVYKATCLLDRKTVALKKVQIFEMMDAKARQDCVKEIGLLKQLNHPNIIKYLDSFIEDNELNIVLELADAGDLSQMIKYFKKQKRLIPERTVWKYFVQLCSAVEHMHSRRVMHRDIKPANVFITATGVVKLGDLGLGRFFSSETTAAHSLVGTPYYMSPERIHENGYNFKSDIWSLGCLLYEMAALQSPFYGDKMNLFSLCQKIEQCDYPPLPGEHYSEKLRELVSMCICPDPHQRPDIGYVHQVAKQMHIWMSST

[3] = test system: U2OS; assay: Effect on cell morphology in human U2OS cells assessed as increased number of rounded cells at 1 uM by time lapse microscopy analysis; assay type: functional, cell-based; details: time lower […], time upper 48.0 hrs, TDE = time-dependent effect
[4] = test system: LN-229; assay: Antiproliferative activity against human LN-229 cells assessed as inhibition of cell growth incubated for 72 hrs by cell-titer glo assay; assay type: functional, cell-based; details: LN-229, 72 h
Procedure, shortened: (§1)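 Cells seeded at 10,000–30,000/cm² (adherent) or 100,000/mL (nonadherent) in medium with 10% fetal calf serum; after 24 h, treated in duplicate with serial dilutions for 72 h. Viable cell number read by CellTiter-Glo luminescence; IC50 from sigmoidal fit; at least two independent experiments.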

[5] = Oral bioavailability in male cynomolgus monkey at 5 mg/kg by LC-MS analysis; assay type: ADME, organism-based, Macaca fascicularis; details: in vivo
[6] = test system: SK-MEL-2; assay: Antiproliferative activity against human SK-MEL-2 cells assessed as inhibition of cell growth incubated for 72 hrs by cell-titer glo assay; assay type: functional, cell-based; details: SK-MEL-2, 72 h
[7] = target: Rho-associated protein kinase 1 (Homo sapiens) (UniProt Q13464); assay: Inhibition of N-terminal His6-tagged recombinant human ROCK-I (17 to 535 residues) expressed in baculovirus infected Sf21 cells assessed as residual activity at 0.1 uM relative to control
Chain of Rho-associated protein kinase 1 (Homo sapiens) (Q13464 2-1354 limits assumed): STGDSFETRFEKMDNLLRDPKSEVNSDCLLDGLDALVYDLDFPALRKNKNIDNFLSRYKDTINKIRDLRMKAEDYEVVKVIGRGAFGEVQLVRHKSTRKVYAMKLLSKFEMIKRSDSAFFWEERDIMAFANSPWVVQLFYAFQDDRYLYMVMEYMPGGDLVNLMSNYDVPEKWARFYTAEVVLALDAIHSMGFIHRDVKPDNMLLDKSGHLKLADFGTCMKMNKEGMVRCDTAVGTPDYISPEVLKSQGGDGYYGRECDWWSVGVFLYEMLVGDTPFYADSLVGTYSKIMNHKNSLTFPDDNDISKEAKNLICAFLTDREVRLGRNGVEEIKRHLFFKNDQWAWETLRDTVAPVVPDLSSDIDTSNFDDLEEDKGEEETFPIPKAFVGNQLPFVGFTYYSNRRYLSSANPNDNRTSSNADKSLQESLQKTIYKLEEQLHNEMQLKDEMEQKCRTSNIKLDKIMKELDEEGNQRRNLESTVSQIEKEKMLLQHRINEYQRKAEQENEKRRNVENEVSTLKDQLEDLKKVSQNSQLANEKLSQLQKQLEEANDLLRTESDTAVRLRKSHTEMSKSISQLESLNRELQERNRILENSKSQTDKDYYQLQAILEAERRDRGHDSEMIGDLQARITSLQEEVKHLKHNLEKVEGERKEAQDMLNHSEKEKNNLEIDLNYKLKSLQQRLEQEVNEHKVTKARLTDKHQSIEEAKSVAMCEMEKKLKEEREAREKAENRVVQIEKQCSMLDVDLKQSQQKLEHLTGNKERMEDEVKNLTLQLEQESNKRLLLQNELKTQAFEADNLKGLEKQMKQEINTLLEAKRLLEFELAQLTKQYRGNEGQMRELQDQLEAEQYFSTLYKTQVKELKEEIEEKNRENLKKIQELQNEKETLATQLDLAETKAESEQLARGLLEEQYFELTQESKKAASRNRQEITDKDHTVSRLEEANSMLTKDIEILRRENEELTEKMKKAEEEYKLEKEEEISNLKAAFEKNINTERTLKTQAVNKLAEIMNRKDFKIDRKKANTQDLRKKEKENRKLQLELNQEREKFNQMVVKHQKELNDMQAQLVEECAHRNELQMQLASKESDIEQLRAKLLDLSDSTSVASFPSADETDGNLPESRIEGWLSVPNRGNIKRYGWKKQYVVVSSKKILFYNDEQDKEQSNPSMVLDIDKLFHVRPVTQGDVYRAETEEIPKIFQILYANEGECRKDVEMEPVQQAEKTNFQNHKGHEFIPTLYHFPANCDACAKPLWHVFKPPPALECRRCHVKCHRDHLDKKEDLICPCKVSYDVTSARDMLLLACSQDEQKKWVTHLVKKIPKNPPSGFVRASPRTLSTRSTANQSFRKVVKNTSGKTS

[8] = test system: MDA-MB-436; assay: Antiproliferative activity against human MDA-MB-436 cells assessed as inhibition of cell growth incubated for 72 hrs by cell-titer glo assay; assay type: functional, cell-based; details: MDA-MB-436, 72 h; procedure, shortened: as §1
[9] = target: CDC7/DBF4 (Cell division cycle 7-related protein kinase/Activator of S phase kinase) (Homo sapiens, UniProt O00311); assay: Inhibition of CDC7/DBF4 (unknown origin) in presence of [gamma-33P]ATP; assay type: protein-complex assay
Chain of CDC7/DBF4 (Cell division cycle 7-related protein kinase/Activator of S phase kinase) (Q9UBU7 whole entry): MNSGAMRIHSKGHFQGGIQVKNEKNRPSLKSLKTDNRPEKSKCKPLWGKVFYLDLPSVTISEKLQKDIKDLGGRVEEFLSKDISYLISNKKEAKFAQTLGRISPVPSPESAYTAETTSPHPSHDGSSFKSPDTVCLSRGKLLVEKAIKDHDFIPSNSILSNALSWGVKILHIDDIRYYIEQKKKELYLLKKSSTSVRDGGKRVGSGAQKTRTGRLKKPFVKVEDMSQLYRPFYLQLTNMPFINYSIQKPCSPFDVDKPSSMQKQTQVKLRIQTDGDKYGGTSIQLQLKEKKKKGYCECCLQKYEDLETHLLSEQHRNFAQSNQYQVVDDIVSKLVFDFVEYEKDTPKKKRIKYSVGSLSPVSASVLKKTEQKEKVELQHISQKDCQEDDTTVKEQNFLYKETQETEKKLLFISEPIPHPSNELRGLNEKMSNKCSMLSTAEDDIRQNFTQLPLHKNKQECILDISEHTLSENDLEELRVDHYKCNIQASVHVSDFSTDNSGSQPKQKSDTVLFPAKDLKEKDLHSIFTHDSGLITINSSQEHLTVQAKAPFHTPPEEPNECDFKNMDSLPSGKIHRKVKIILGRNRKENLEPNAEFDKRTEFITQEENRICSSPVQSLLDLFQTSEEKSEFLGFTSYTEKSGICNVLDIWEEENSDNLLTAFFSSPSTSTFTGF
Chain of CDC7/DBF4 (Cell division cycle 7-related protein kinase/Activator of S phase kinase) (O00311 whole entry): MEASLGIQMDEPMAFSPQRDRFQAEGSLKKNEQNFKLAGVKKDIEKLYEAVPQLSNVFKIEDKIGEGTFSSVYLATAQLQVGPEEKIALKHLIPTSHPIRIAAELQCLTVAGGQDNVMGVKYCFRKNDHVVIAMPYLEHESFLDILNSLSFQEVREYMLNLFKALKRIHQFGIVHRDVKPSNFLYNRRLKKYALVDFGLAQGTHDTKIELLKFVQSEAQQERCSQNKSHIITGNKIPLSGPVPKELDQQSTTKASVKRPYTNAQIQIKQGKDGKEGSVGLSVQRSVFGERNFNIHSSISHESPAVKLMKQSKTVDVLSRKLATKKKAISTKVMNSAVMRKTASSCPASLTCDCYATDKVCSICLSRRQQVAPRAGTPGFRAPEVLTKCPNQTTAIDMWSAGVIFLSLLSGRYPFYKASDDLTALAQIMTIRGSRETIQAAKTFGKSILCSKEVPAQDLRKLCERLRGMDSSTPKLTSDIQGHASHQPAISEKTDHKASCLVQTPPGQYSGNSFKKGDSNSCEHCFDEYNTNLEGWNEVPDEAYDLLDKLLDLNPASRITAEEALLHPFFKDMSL

[10] = target: Serine/threonine-protein kinase PAK 4 (Homo sapiens, UniProt O96013); assay: Inhibition of PAK4 (unknown origin) in presence of [gamma-33P]ATP
Chain of Serine/threonine-protein kinase PAK 4 (O96013 whole entry): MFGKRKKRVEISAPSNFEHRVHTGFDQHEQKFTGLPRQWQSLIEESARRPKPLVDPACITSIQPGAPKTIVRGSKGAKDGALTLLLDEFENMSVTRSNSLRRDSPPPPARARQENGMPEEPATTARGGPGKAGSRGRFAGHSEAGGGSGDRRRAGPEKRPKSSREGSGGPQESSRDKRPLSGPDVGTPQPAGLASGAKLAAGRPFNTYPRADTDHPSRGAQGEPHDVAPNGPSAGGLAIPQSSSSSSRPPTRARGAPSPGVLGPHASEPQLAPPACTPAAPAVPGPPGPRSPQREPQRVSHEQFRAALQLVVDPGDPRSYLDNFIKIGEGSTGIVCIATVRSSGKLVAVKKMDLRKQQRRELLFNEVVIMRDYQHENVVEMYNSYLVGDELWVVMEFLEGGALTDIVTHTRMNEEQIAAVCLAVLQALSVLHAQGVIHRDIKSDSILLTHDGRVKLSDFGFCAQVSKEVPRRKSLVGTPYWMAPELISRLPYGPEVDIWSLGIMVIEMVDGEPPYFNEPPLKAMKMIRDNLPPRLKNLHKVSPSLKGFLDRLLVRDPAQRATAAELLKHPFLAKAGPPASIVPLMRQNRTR

[11] = test system: HCT-116; assay: Antiproliferative activity against human HCT-116 cells assessed as inhibition of cell growth incubated for 72 hrs by cell-titer glo assay; assay type: functional, cell-based; details: HCT-116, 72 h; procedure, shortened: as §1
[12] = target: Serine/threonine-protein kinase NIM1 (Homo sapiens, UniProt Q8IY84); assay: Inhibition of NIM1 (unknown origin) in presence of [gamma-33P]ATP
Chain of Serine/threonine-protein kinase NIM1 (Q8IY84 whole entry): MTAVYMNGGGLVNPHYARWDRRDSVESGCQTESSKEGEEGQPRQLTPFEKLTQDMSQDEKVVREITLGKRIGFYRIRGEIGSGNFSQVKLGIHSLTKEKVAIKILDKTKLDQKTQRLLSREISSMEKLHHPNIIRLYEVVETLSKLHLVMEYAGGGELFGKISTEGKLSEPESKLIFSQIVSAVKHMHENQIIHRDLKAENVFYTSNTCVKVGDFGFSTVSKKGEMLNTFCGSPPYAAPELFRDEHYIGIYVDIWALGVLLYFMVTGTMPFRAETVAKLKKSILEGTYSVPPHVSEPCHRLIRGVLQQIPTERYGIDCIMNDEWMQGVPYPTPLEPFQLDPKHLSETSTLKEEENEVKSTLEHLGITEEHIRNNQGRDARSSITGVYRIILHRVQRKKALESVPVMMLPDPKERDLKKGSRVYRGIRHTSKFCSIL

[13] = target: ALK tyrosine kinase receptor (Homo sapiens) (UniProt Q9UM73); assay: Inhibition of N-terminal His6-tagged recombinant human ALK (1058 to end residues) expressed in baculovirus infected Sf21 cells assessed as residual activity at 0.1 uM relative to control
[14] = target: Eukaryotic elongation factor 2 kinase (Homo sapiens, UniProt O00418); assay: Inhibition of EEF2K (unknown origin) in presence of [gamma-33P]ATP
[15] = target: Serine/threonine-protein kinase Chk1 (Homo sapiens) (UniProt O14757); assay: Inhibition of N-terminal GST-tagged full length human CHK1 expressed in Sf21 cells assessed as residual activity at 0.1 uM relative to control
[16] = test system: L-363; assay: Antiproliferative activity against human L-363 cells assessed as inhibition of cell growth incubated for 72 hrs by cell-titer glo assay; assay type: functional, cell-based; details: L-363, 72 h; procedure, shortened: as §1
[17] = test system: Toledo; assay: Antiproliferative activity against human Toledo cells assessed as inhibition of cell growth incubated for 72 hrs by cell-titer glo assay; assay type: functional, cell-based
[18] = target: Mitogen-activated protein kinase kinase kinase 9 (Homo sapiens) (UniProt P80192); assay: Inhibition of N-terminal 6His-tagged recombinant human MLK1 (134 to 414 residues) expressed in baculovirus infected Sf21 cells assessed as residual activity at 0.1 uM relative to control
[19] = test system: Jurkat; assay: Antiproliferative activity against human Jurkat cells assessed as inhibition of cell growth incubated for 72 hrs by cell-titer glo assay; assay type: functional, cell-based; procedure, shortened: as §1
[20] = Antiproliferative activity against human GBM-0627-GFD cells assessed as inhibition of cell growth incubated for 72 hrs by cell-titer glo assay; assay type: functional, cell-based
Procedure, shortened: (§2)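 Cells seeded 10,000–30,000/cm² (adherent) or 100,000/mL (suspension) in medium with 10% fetal calf serum; after 24 h treated in duplicate with serial dilutions for 72 h. Viable cells read by CellTiter-Glo luminescence; IC50 from sigmoidal fit; at least two independent experiments.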

[21] = test system: LS174T; assay: Antiproliferative activity against human LS174T cells assessed as inhibition of cell growth incubated for 72 hrs by cell-titer glo assay; assay type: functional, cell-based; procedure, shortened: as §1
[22] = test system: SN12C; assay: Antiproliferative activity against human SN12C cells assessed as inhibition of cell growth incubated for 72 hrs by cell-titer glo assay; assay type: functional, cell-based
[23] = target: G protein-coupled receptor kinase 6 (Homo sapiens) (UniProt P43250); assay: Inhibition of N-terminal 6His-tagged recombinant full-length human GRK6 expressed in baculovirus infected Sf21 cells assessed as residual activity at 1 uM relative to control
[24] = target: Serine/threonine-protein kinase Nek11 (Homo sapiens) (UniProt Q8NG66); assay: Inhibition of 6His-tagged recombinant human full-length NEK11 expressed in baculovirus infected Sf21 cells assessed as residual activity at 0.1 uM relative to control
[25] = target: Serine/threonine-protein kinase tousled-like 2 (Homo sapiens, UniProt Q86UE8); assay: Inhibition of TLK2 (unknown origin) in presence of [gamma-33P]ATP
[26] = test system: MOLM-13; assay: Antiproliferative activity against human MOLM-13 cells assessed as inhibition of cell growth incubated for 72 hrs by cell-titer glo assay; assay type: functional, cell-based; details: MOLM-13, 72 h
Procedure, shortened: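 Cells from ATCC or ECACC, kept in supplier-recommended medium with 1% penicillin-streptomycin at 37°C, 5% CO₂. Seeded at 10,000–30,000/cm² (adherent) or 100,000/mL (nonadherent) in medium with 10% fetal calf serum. Dosed after 24 h in duplicate with serial dilutions. Viable cells read by CellTiter-Glo 72 h later. IC50 from sigmoidal fit. At least two independent experiments.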

[27] = Antiproliferative activity against human MEC-1 cells assessed as inhibition of cell growth incubated for 72 hrs by cell-titer glo assay; assay type: functional, cell-based; details: MEC1, 72 h; procedure, shortened: as §1
[28] = test system: EVSA-T; assay: Antiproliferative activity against human EVSA-T cells assessed as inhibition of cell growth incubated for 72 hrs by cell-titer glo assay; assay type: functional, cell-based; procedure, shortened: as §2
[29] = target: Casein kinase I homolog 1 (Saccharomyces cerevisiae S288c) (UniProt P23291); assay: Inhibition of yeast CK1 assessed as residual activity at 1 uM relative to control
[30] = test system: Platelet-derived growth factor receptor alpha (Homo sapiens), P16234 [D842V]; assay: Inhibition of N-terminal His6-tagged recombinant human PDGFRalpha (550 to end residues) D842V mutant expressed in baculovirus infected Sf21 cells assessed as residual activity at 0.1 uM relative to control
Chain of Platelet-derived growth factor receptor alpha (Homo sapiens), P16234 [D842V] (P16234 whole entry D842V): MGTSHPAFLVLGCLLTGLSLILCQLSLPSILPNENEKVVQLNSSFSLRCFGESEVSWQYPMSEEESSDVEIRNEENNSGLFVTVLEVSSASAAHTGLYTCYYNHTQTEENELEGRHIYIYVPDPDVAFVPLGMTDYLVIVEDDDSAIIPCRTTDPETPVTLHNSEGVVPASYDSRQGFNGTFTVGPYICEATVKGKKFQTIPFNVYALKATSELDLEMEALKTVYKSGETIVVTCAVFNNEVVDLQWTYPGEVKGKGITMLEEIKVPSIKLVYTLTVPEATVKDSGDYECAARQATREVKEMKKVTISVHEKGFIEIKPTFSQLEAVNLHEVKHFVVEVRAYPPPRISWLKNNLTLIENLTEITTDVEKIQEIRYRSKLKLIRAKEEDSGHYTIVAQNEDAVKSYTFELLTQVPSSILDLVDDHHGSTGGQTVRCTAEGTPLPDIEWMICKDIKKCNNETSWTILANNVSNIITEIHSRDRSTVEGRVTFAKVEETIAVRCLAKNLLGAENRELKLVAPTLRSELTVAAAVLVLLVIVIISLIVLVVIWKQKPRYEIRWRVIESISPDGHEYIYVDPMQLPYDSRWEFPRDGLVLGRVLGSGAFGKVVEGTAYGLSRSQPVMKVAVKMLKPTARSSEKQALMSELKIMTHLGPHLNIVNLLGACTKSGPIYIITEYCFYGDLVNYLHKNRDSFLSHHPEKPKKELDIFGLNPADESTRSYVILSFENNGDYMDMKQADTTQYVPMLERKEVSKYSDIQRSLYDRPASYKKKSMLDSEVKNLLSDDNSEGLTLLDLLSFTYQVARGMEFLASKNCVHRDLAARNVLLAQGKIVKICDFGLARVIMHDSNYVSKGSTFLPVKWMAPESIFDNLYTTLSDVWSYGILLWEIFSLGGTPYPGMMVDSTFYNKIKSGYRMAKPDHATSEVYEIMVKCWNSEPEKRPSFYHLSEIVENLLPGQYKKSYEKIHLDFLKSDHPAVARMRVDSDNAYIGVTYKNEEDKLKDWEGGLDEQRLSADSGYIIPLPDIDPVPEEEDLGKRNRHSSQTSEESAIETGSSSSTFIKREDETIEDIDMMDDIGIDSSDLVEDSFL

[31] = Volume of distribution at steady state in Beagle dog at 5 mg/kg, iv by LC-MS analysis; assay type: ADME, organism-based, Canis lupus familiaris; details: in vivo, read-out: Vdss

CN1CCN(c2ccc(OC(F)(F)F)c(Nc3ncc4c(n3)-c3c(c(C(N)=O)nn3CCO)CC4)c2)CC1 [ONVANSERTIB]
IC50 [1]: 228 nM | IC50 [2]: > 10000 nM | Activity [3]: Tde | IC50 [4]: 62 nM | F [5]: 35% | IC50 [6]: 256 nM | Activity [7]: 145% | IC50 [8]: 93 nM | IC50 [9]: > 10000 nM | IC50 [10]: > 10000 nM | IC50 [11]: 86 nM | IC50 [12]: > 10000 nM | Activity [13]: 145% | IC50 [14]: > 10000 nM | Activity [15]: 113% | IC50 [16]: 37 nM | IC50 [17]: 42 nM | Activity [18]: 93% | IC50 [19]: 48 nM | IC50 [20]: 56 nM | IC50 [21]: 164 nM | IC50 [22]: 62 nM | Activity [23]: 93% | Activity [24]: 114% | IC50 [25]: > 10000 nM | IC50 [26]: 22 nM | IC50 [27]: 112 nM | IC50 [28]: 41 nM | Activity [29]: 24% | Activity [30]: 122% | Vd [31]: 9.5 L/kg
